System: U2OS
Assay: Multiplex assay against U2OS
Assay type: toxicity, cell-based
Conditions: human
Outline: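 Compound was added to live cells that had been stained at seeding with Hoechst33342, BioTracker Green Microtubule Cytoskeleton Dye, MitoTracker Red and Annexin V Alexa Fluor 680, and imaging followed on a CQ1 microscope at 37°C and 5% CO2. CellPathfinder machine-learning gating divided cells into Hoechst high-intensity objects or normal cells, normal cells into healthy, pyknosed or fragmented nuclei, and pyknosed cells into mitotic or apoptotic. Tubulin, mitochondrial-mass and membrane-permeability phenotypes are per cents of healthy-nucleus cells.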

[1] = 12 h, 1 µM, compound concentration 1 uM, replicate 1
[2] = 12 h, 1 µM, compound concentration 1 uM, replicate 2
[3] = 12 h, 10 µM, compound concentration 10 uM, replicate 1
[4] = 12 h, 10 µM, compound concentration 10 uM, replicate 2
[5] = 24 h, 1 µM, compound concentration 1 uM, replicate 1
[6] = 24 h, 1 µM, compound concentration 1 uM, replicate 2
[7] = 24 h, 10 µM, compound concentration 10 uM, replicate 1
[8] = 24 h, 10 µM, compound concentration 10 uM, replicate 2
[9] = 48 h, 1 µM, compound concentration 1 uM, replicate 1
[10] = 48 h, 1 µM, compound concentration 1 uM, replicate 2
[11] = 48 h, 10 µM, compound concentration 10 uM, replicate 1
[12] = 48 h, 10 µM, compound concentration 10 uM, replicate 2

## CCc1nn(CCCN2CCN(c3cccc(Cl)c3)CC2)c(=O)n1CCOc1ccccc1.Cl [NEFAZODONE HYDROCHLORIDE]
[1]
  Population Apoptotic (%): 42%
  Population Fragmented Nuclei (%): 11%
  Population Healthy Nuclei (%): 67%
  Population Hoechst High Intensity Objects (%): 9%
  Population Membrane Permeable-Phenotype (%): 1%
  Population Mitochondria Different-Phenotype (%): 27%
  Population Mitotic Cells (%): 57%
  Population Normal (%): 90%
  Population Pyknosed Nuclei (%): 20%
  Population Tubulin-Different-Phenotype (%): 28%
[2]
  Population Apoptotic (%): 0%
  Population Fragmented Nuclei (%): 8%
  Population Healthy Nuclei (%): 89%
  Population Hoechst High Intensity Objects (%): 6%
  Population Membrane Permeable-Phenotype (%): 3%
  Population Mitochondria Different-Phenotype (%): 9%
  Population Mitotic Cells (%): 100%
  Population Normal (%): 93%
  Population Pyknosed Nuclei (%): 1%
  Population Tubulin-Different-Phenotype (%): 29%
  Total Cell Count: 68
[3]
  Population Apoptotic (%): 71%
  Population Fragmented Nuclei (%): 13%
  Population Healthy Nuclei (%): 55%
  Population Hoechst High Intensity Objects (%): 5%
  Population Membrane Permeable-Phenotype (%): 56%
  Population Mitochondria Different-Phenotype (%): 100%
  Population Mitotic Cells (%): 28%
  Population Normal (%): 94%
  Population Pyknosed Nuclei (%): 31%
  Population Tubulin-Different-Phenotype (%): 100%
  Total Cell Count: 150
[4]
  Population Apoptotic (%): 69%
  Population Fragmented Nuclei (%): 9%
  Population Healthy Nuclei (%): 69%
  Population Hoechst High Intensity Objects (%): 3%
  Population Membrane Permeable-Phenotype (%): 60%
  Population Mitochondria Different-Phenotype (%): 97%
  Population Mitotic Cells (%): 30%
  Population Normal (%): 96%
  Population Pyknosed Nuclei (%): 20%
  Population Tubulin-Different-Phenotype (%): 97%
  Total Cell Count: 61
[5]
  Population Apoptotic (%): 32%
  Population Fragmented Nuclei (%): 10%
  Population Healthy Nuclei (%): 73%
  Population Hoechst High Intensity Objects (%): 6%
  Population Membrane Permeable-Phenotype (%): 3%
  Population Mitochondria Different-Phenotype (%): 21%
  Population Mitotic Cells (%): 68%
  Population Normal (%): 93%
  Population Pyknosed Nuclei (%): 15%
  Population Tubulin-Different-Phenotype (%): 22%
[6]
  Population Apoptotic (%): 50%
  Population Fragmented Nuclei (%): 8%
  Population Healthy Nuclei (%): 85%
  Population Hoechst High Intensity Objects (%): 2%
  Population Membrane Permeable-Phenotype (%): 1%
  Population Mitochondria Different-Phenotype (%): 15%
  Population Mitotic Cells (%): 50%
  Population Normal (%): 97%
  Population Pyknosed Nuclei (%): 5%
  Population Tubulin-Different-Phenotype (%): 33%
  Total Cell Count: 71
[7]
  Population Apoptotic (%): 82%
  Population Fragmented Nuclei (%): 17%
  Population Healthy Nuclei (%): 49%
  Population Hoechst High Intensity Objects (%): 7%
  Population Membrane Permeable-Phenotype (%): 72%
  Population Mitochondria Different-Phenotype (%): 98%
  Population Mitotic Cells (%): 17%
  Population Normal (%): 92%
  Population Pyknosed Nuclei (%): 33%
  Population Tubulin-Different-Phenotype (%): 100%
  Total Cell Count: 172
[8]
  Population Apoptotic (%): 80%
  Population Fragmented Nuclei (%): 22%
  Population Healthy Nuclei (%): 56%
  Population Hoechst High Intensity Objects (%): 1%
  Population Membrane Permeable-Phenotype (%): 80%
  Population Mitochondria Different-Phenotype (%): 100%
  Population Mitotic Cells (%): 20%
  Population Normal (%): 98%
  Population Pyknosed Nuclei (%): 20%
  Total Cell Count: 72
[9]
  Population Apoptotic (%): 46%
  Population Fragmented Nuclei (%): 9%
  Population Healthy Nuclei (%): 73%
  Population Hoechst High Intensity Objects (%): 5%
  Population Membrane Permeable-Phenotype (%): 3%
  Population Mitochondria Different-Phenotype (%): 15%
  Population Mitotic Cells (%): 53%
  Population Normal (%): 94%
  Population Pyknosed Nuclei (%): 16%
  Population Tubulin-Different-Phenotype (%): 14%
[10]
  Population Apoptotic (%): 16%
  Population Fragmented Nuclei (%): 5%
  Population Healthy Nuclei (%): 88%
  Population Hoechst High Intensity Objects (%): 1%
  Population Membrane Permeable-Phenotype (%): 2%
  Population Mitochondria Different-Phenotype (%): 18%
  Population Mitotic Cells (%): 83%
  Population Normal (%): 98%
  Population Pyknosed Nuclei (%): 5%
  Population Tubulin-Different-Phenotype (%): 46%
  Total Cell Count: 67
[11]
  Population Apoptotic (%): 82%
  Population Fragmented Nuclei (%): 24%
  Population Healthy Nuclei (%): 41%
  Population Membrane Permeable-Phenotype (%): 83%
  Population Mitochondria Different-Phenotype (%): 97%
  Population Mitotic Cells (%): 17%
  Population Pyknosed Nuclei (%): 34%
  Total Cell Count: 246
[12]
  Population Apoptotic (%): 66%
  Population Fragmented Nuclei (%): 14%
  Population Healthy Nuclei (%): 43%
  Population Hoechst High Intensity Objects (%): 8%
  Population Membrane Permeable-Phenotype (%): 85%
  Population Mitochondria Different-Phenotype (%): 100%
  Population Mitotic Cells (%): 33%
  Population Normal (%): 91%
  Population Pyknosed Nuclei (%): 42%
  Population Tubulin-Different-Phenotype (%): 100%
  Total Cell Count: 110
